According to ChEMBL document CHEMBL2146400, “Antiophidic solanidane steroidal alkaloids from Solanum campaniforme” (J Nat Prod, 2011):
Calls of active or inactive are those of the source. The calls are words filed in the database; no cut-off is given here.

Experiments:
SF-295 = experiment: Antiproliferative activity against human SF295 cells; format: functional, cell-based
HCT-8 = experiment: Antiproliferative activity against human HCT8 cells; format: functional, cell-based
[1] = target: T1, Basic phospholipase A2 homolog BnSP-7 (Bothropoides pauloensis) (UniProt Q9IAT9); experiment: Inhibition of Phospholipase A2 Asp49 in Bothropoides pauloensis at 1:1 venom to drug ratio incubated up to 40 mins using 4N3OBA substrate by multiwell plate reader method; details: Bothrops pauloensis
T1 sequence (whole entry): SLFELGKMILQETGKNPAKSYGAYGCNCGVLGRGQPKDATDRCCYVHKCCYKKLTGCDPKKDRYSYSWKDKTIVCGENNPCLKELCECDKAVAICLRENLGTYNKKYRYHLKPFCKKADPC
How it was run: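 Whole venom (1 mg/mL), alone or preincubated 1:1 (w:w) with compound, was added to Tris-HCl 0.1 M, Ca2+ 0.01 M, pH 8.0, with 4-nitro-3-octanoyloxybenzoic acid substrate. Mixture was kept at 37 °C up to 40 min, reading A425 every 5 min. V0 came from the absorbance increase after 20 min.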

Bothrops pauloensis [2] = experiment: Antiophidic activity against Bothropoides pauloensis venom-induced myotoxicity in Swiss mouse assessed as creatine kinase level at 50 ug preincubated with venom for 30 mins before venom injection measured 2 to 48 hrs post dose; format: functional
How it was run: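 Injected mixture was 50 μg venom with 50 μg alkaloid in 50 μL 1% DMSO–PBS (pH 7.2), preincubated 30 min at 37 °C; vehicle controls. Retro-orbital blood was taken at 2, 4, 8, 24 and 48 h. Plasma creatine kinase was measured by UV kit, in U/L (1 U = 1 μmol NADH/min at 37 °C). Mean ± SEM.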

HL-60 = experiment: Antiproliferative activity against human HL60 cells; format: functional, cell-based
MDA-MB-435 = experiment: Antiproliferative activity against human MDA-MB-435 cells; format: functional, cell-based
[3] = Fntinecrotizing activity against Bothropoides pauloensis venom-induced hemorrhage in Swiss mouse assessed as reduction in skin necrotic regions at 50 ug preincubated with venom for 30 mins before venom injection measured 2 hrs post dose; format: ADME, tissue-based, Skin of body; details: bothrops pauloensis, in vivo
Bothrops pauloensis [4] = experiment: Antihemorrhagic activity against Bothropoides pauloensis venom-induced hemorrhage in Swiss mouse assessed as reduction in intensity of hemorrhage area at 50 ug preincubated with venom for 30 mins before venom injection measured 2 hrs post dose; format: functional
How it was run: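 Venom (50 μg) was premixed with 50 μg alkaloid in 50 μL 1% DMSO–PBS, pH 7.2, and held 30 min at 37 °C before injection. At 2 h, five mice were killed and the inner dorsal skin was imaged. Intensity I = A × (N − H): A is area in mm2, N and H are mean colour intensity of normal and hemorrhagic skin. ANOVA/Dunnett.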

Bothrops pauloensis [5] = experiment: Antihemorrhagic activity against Bothropoides pauloensis venom-induced hemorrhage in Swiss mouse assessed as decrease in hemorrhagic area at 50 ug preincubated with venom for 30 mins before venom injection measured 2 hrs post dose; format: functional
How it was run: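 Mice received 50 μL of 1% DMSO–PBS (pH 7.2) holding 50 μg B. pauloensis venom plus 50 μg alkaloid, preincubated 30 min at 37 °C. Vehicle-only negative controls. Five animals were killed at 2 h, and the inner dorsal skin was photographed. Hemorrhagic area was measured in mm2. Mean ± SEM, ANOVA with Dunnett's test.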

Row | SMILES | Activity (SF-295) | Activity (HCT-8) | inhibition [1] | Activity (Bothrops pauloensis [2]) | Activity (HL-60) | Activity (MDA-MB-435) | Activity [3] | Activity (Bothrops pauloensis [4]) | Activity (Bothrops pauloensis [5])
1 | Cc1ccc(O)cc1CC[C@@H]1[C@@H](O)CC[C@]2(C)[C@@H]3[C@H](C[C@@H]12)N1C[C@@H](C)C[C@H]2O[C@]21[C@H]3C (relative stereo) | inactive | inactive | inactive | Active | inactive | inactive |  |  | 
2 | C[C@H]1C[C@H]2O[C@]23[C@@H](C)[C@H]2[C@H](C[C@H]4[C@@H]5CCC6=CC(=O)C=C[C@]6(C)[C@H]5CC[C@]24C)N3C1 (relative stereo) | inactive | inactive | inactive | Active | inactive | inactive | Active | Active | Active
3 | C[C@H]1C[C@H]2O[C@]23[C@@H](C)[C@H]2[C@H](C[C@H]4[C@@H]5CCC6=CC(=O)C=C[C@]6(C)C5=CC[C@]24C)N3C1 | inactive | inactive | inactive | Active | inactive | inactive | Active | Active | Active
